# Reference: PMC9789792 (Inorganic chemistry, 2022)
# Like-named read-outs stand apart in the source and are kept apart here.
# Assays:
# SadX [1] = assay: SadX activity assay: conversion of 1a in the presence of salts; format: biochemical; conditions: 10 μM SadX, 1 mM 1a, 50 mM salt, overnight, room temperature
# Fe(II) center in SadX = assay: UV-vis titration of anion binding; conditions: SadX-His/Fe(II)/αKG, 100 mM HEPES pH 7.5
# How it was run: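 Anaerobic (N₂ glovebox, degassed buffer): SadX-His (0.51 mM, 0.5 μmol) plus FeSO₄ (0.375 μmol) in 100 mM HEPES pH 7.5, 23 °C, quartz cuvette. αKG (5 μmol) added, then anion salt (10–200 mM stocks). Spectra 350–800 nm, dilution-corrected. Difference spectra taken versus initial SadX-His/Fe(II) and zeroed at 800 nm. λmax absorbances fitted to single-site saturation binding for KD.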
# SadX [2] = format: biochemical; conditions: for Km: KM for salt; for Km / kcat: hydroxylation of 1a (1 mM) to give 1b by 0.5 μM SadX, varying [salt]; for Kinetic behaviour of 1b formation as a function of salt concentration: saturating 1a (1 mM), SadX
# SadX [3] = assay: Steady state kinetic analysis of SadX with varying concentrations of 1a; format: biochemical
"Fold improved kcat/KM relative to that in the absence of salt (SadX [3]; SadX, hydroxylation of 1a) [fold]",Compound,Conversion of 1a (to 1b) (SadX [1]),Kd (Fe(II) center in SadX; Blue-shifted Absorbance) [µM],Kd (Fe(II) center in SadX; Red-shifted Absorbance) [µM],Km (SadX [2]) [µM],kcat (SadX [2]) [s⁻¹],Kinetic behaviour of 1b formation as a function of salt concentration (SadX [2]),"Fold by which hydroxylation kcat/KM exceeds WT SadA (SadX [3]; SadX, hydroxylation of 1a) [fold]","kcat (SadX [3]; azidation of 1a by SadX to give 1eN3, varying [1a])"
–,CC(=O)O [acetate],low conversion,–,–,–,–,–,–,–
–,[Cl-].[Na+] [NaCl],–,600,490,4160,0.197,exhibit saturation kinetics,–,–
–,bromide,significantly lower conversion,–,–,–,–,–,–,–
–,O=C[O-].[Na+] [NaOC(O)H],–,530,470,450,0.122,–,–,–
–,F[P-](F)(F)(F)(F)F.[NH4+] [NH4PF6],trace conversion,–,–,–,–,does not follow Michaelis Menten kinetics,–,–
–,N#C[O-].[Na+] [cyanate],high conversion,–,–,–,–,–,–,–
–,[N-]=[N+]=[N-].[Na+] [NaN3],–,2650,600,14,0.953,exhibit saturation kinetics,12,8.72 10^−3 s^−1
16,[Cs+].[F-] [CsF],–,460,450,12000,0.357,–,–,–
